FN deposit inh = fibronectin deposition inhibition. AH1F fibroblasts, Alexa488-fibronectin deposition fluorescence, overnight. hit rate 0.086% among 350,000. inhibition, % at 12.6 µM;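 active = mean inhibition across replicates of 30% or more, regardless of how many single replicates reach that level; inconclusive = mean under 30% yet at least half of replicates reach 30%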;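 also: positive control wells lacked labelled fibronectin entirely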
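Test system: AH1F fibroblast monolayer depositing Alexa488-labelled fibronectin into matrix. Input: 10000 cells per well. Technique: fluorescence, ex 485 nm, em 525 nm. Buffer or medium: DMEM plus 2% serum, read in PBS. Timing: 1 h cell adhesion before compound, then overnight fibronectin incubation. Compound: single dose, pinned. Read-out basis: inhibition from reduced deposited-fibronectin fluorescence.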
PGC1a acetyl inh = lowers PGC1a acetylation signal in U2OS cells | inhibition, % at 15.6 µM | hit rate 0.17% among 350,000 | AlphaScreen anti-acetyl-lysine; with virally co-expressed GCN5 acetyltransferase;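 active = every replicate shows inhibition of at least 40%; inconclusive = mean inhibition at least 40% but some replicate below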;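 also: 0% = neutral control wells and 100% = positive control wells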
F508del corr = CFTR F508del correction in bronchial cells; activity (quench increase), % at 7.58 µM; hit rate 0.36% among 350,000; CFBE cells, YFP halide quenching; stimulated with forskolin plus potentiator P3; % fluorescence drop versus neutral controls;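 active = mean added fluorescence quench of at least 8% versus neutral control, with both replicates also reaching 8%; inconclusive = only one of the mean or replicate conditions met; inactive = mean below 8% and not both replicates reaching 8%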;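 also: cells transiently co-express mutant CFTR-F508del with the halide-sensitive YFP; corrector assay measuring rescue of mutant channel to the surface after 24 h compound exposure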
PAX8 inh HTS = inhibitors of PAX8 transcriptional activity in RMG-I cells; hit rate 1.2% among 360,000; RMG-I TPO-luciferase reporter, SteadyGlo, 24 h; inhibition, % at 12.6 µM;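 active = mean replicate inhibition at least 60% with every replicate also reaching 60%; inconclusive = only one of the two criteria is met; inactive = mean below 60% and not all replicates reaching 60%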;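 also: luciferase light reporting Pax8 driven TPO promoter activity; plate controls were median of neutral control wells for no effect and mitoxantrone controls for full effect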
HIV Env fusion = HIV envelope-mediated fusion inhibition; HeLa-JRFL Env/CEM21 cell fusion, luciferase; hit rate 1.1% among 360,000; inhibition, % at 12.3 µM; AID 651610;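 active = mean replicate inhibition score of at least 50 and every replicate individually at or above 50; inconclusive = only one of the two criteria met; inactive = mean below 50 and not all replicates reaching 50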;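 also: 0% = plate neutral controls and 100% = maraviroc near 300 nM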
EWS-Fli block = inhibitors of EWS/Fli oncoprotein transcriptional activity | A673 NR0B1-luciferase reporter, viability-normalised | inhibition, % at 12.6 µM | hit rate 0.67% among 350,000 | AID 651661;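 active = mean inhibition of at least 50% after viability correction, with every replicate also passing that limit; inconclusive = mean reaches 50% but only one of two replicates passes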;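 also: firefly luciferase signal divided by Alamar Blue viability fluorescence both relative to DMSO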
Numbers without * were called inactive; i = inactive; ? = inconclusive; . = not tested or not shown; [ ] = dose if it differs, or a comment. In the library only some 2.3% were active in any assay of this set; here they are far more common.

SMILES	FN deposit inh	PGC1a acetyl inh	F508del corr	PAX8 inh HTS	HIV Env fusion	EWS-Fli block
Cc1cc(C(=O)OCC(=O)N2CC(C)OC(C)C2)c2ccccc2n1 (stereo unspecified)	.	5.2	-0.5	16.5	6.4	11.3
O=C(C[C@H]1CC[C@@H](NC(=O)Nc2ccc3c(c2)OCO3)[C@@H](CO)O1)NCc1ccc(Cl)cc1	-1.8	0.8	-0.6	-11.8	40.0[16.7 µM]	-4.8
C[C@@H]1CN([C@H](C)CO)C(=O)c2cc(NC(=O)NC3CCCCC3)ccc2O[C@@H](C)CCCCO[C@H]1CN(C)Cc1ccc(C(F)(F)F)cc1	.	10.6	-7.6	105.1*	?	-24.5
Cc1ccc(S(=O)(=O)NCCCN(C)C)cc1	.	-7.5	.	.	.	.
Cc1ccc(S(=O)(=O)Nc2ccc3c(c2)C(=O)N([C@H](C)CO)C[C@H](C)[C@H](CN(C)C(=O)NC2CCCCC2)O3)cc1	.	-0.9	0.3	14.0	.	4.8
COc1cc(C(=O)OCC(=O)Nc2sccc2C(N)=O)cc(OC)c1OC	4.5	.	-1.6	8.9	13.8	61.2*
Cc1oc(-c2cccc(Cl)c2)nc1CN1CCCC(C(=O)NC(C)c2ccc3c(c2)OCCO3)C1 (stereo unspecified)	11.9	8.6	1.9	39.0	84.4*	7.7
C[C@H](CO)N1C[C@H](C)[C@H](CN(C)C(=O)c2ccccn2)Oc2cc(C3=CCCC3)ccc2S1(=O)=O	.	-5.3	-0.6	.	8.9[16.7 µM]	3.7
C[C@H]1CN([C@@H](C)CO)C(=O)Cc2cc(NC(=O)Cn3cnnn3)ccc2O[C@@H]1CN(C)Cc1ccc(Cl)c(Cl)c1	-2.2	-4.1	-2.5	1.7	.	68.7*
C[C@H]1CN([C@@H](C)CO)C(=O)Cc2cc(NC(=O)Nc3ccc(F)cc3)ccc2O[C@H]1CN(C)Cc1ccc(Cl)c(Cl)c1	2.4	5.5	-2.0	110.5*	19.5[16.7 µM]	-12.3
COCCCNc1nnc(Cc2ccc(Cl)cc2)c(=O)[nH]1	12.8	.	10.5*	16.3	-128.8	58.4*
CN1CCN(c2ccc(NC(=O)N3CCc4ccccc43)cc2)CC1	3.0	-8.6	0.3	48.9	18.6	61.9*
Cc1noc(NS(=O)(=O)c2ccc(N/C=C\C(=O)c3ccc(F)cc3)cc2)c1C	.	-0.8	.	-41.6	4.8	-17.3
C[C@H]1CN([C@@H](C)CO)C(=O)Cc2cc(NS(=O)(=O)c3ccc(F)cc3)ccc2O[C@@H]1CN(C)Cc1ccc(-c2ccccc2)cc1	.	-0.3	3.9	16.9	-19.0[16.7 µM]	1.8
Cc1ccc(C(C)C)c(OCc2nn(CC(=O)c3ccc(Cl)cc3)c3[n+]2CCCCC3)c1	7.8	-0.6	7.9	66.1*	32.7	?
O=S(=O)(NC[C@@H]1CC[C@H]2[C@H](CN2Cc2cccc(-c3ccccn3)c2)O1)c1ccccc1	.	-9.3	1.9	-14.6	-10.5[16.7 µM]	11.1
O=C(/C=C/Nc1ccc(F)cc1F)c1ccco1	-3.0	-7.2	-1.4	-36.3	-158.9	64.8*
Cc1ccc(S(=O)(=O)Nc2ccc3c(c2)C(=O)N([C@@H](C)CO)C[C@@H](C)[C@H](CN(C)C(=O)Nc2ccc4c(c2)OCO4)O3)cc1	.	-12.2	0.1	4.8	-1.0[16.7 µM]	-7.8
Cc1nc2[nH]c(=O)c3c(n2n1)NC1=C(C(=O)CC(C)(C)C1)C3c1ccccc1 (stereo unspecified)	-1.5	83.6*	.	12.3	37.2	.
C[C@H]1CN([C@@H](C)CO)C(=O)Cc2cc(NC(=O)Nc3ccc(C(F)(F)F)cc3)ccc2O[C@H]1CN(C)Cc1ccc(Cl)c(Cl)c1	19.6	-8.3	-0.3	49.4	30.8[16.7 µM]	5.9
CCc1nc2ccc(C(=O)N3CCN(C(=O)c4ccco4)CC3)cn2c1N(C)Cc1ccc(OC)cc1	3.5	2.6	-1.0	16.5	72.3*	5.5
CCOC(=O)/C=C/C(=O)Nc1cc(S(=O)(=O)Nc2ccc(OC)cc2)ccc1N1CCOCC1	7.9	.	-3.5	98.2*	38.9	-4.8
Cc1ccc(S(=O)(=O)N(C)C[C@@H]2Oc3ccc(NS(C)(=O)=O)cc3CC(=O)N([C@@H](C)CO)C[C@@H]2C)cc1	0.4	-5.5	-0.9	2.5	-11.9[16.7 µM]	-7.9
CNC(=S)N/N=C/c1ccc(-c2cccc(C(=O)O)c2)o1	-3.0	2.5	-2.2	-36.1	7.5	11.7
COCCCNC(=O)C[C@H]1C[C@@]2(C(=O)OC)C(=C[C@H](C(C)(C)C)O[C@@H]2C)N(CCc2ccc(OC)c(OC)c2)C1=O	4.2	.	1.6	-15.6	-29.2	-10.1
Cc1ccc(-c2cnc3c(c2)C(=O)N([C@@H](C)CO)C[C@@H](C)[C@@H](CN(C)C(=O)c2cccnc2)O3)cc1	.	11.4	-0.9	.	-17.7[16.7 µM]	-5.1
NC(=O)[C@H]1CC2(CC(c3cccc(NC(=O)COc4ccc(Cl)cc4)c3)=NO2)CN1C(=O)Cc1ccc([N+](=O)[O-])cc1 (stereo partly specified)	-7.1	.	-2.3	76.0*	12.4	12.5
Cc1ccc(C(=O)CSc2nc(C)cc(SCc3nnc(-c4ccccc4)o3)n2)cc1	4.9	-10.6	.	-12.1	61.7*	.

Bioassay records from PubChem BioAssay.
